Values after ≈ are worked out from the molar mass of the structure shown. Active and inactive are the calls of the source. The rule behind the calls is not given here.
Columns and labels:
[1] = tested on: Prunus dulcis; test: Inhibition of almond beta glucosidase at 10 uM
[2] = Inhibition of Saccharomyces cerevisiae alpha glucosidase
Summary of the method: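 Baker's yeast α-glucosidase (0.2 U/mL solution) in 0.2 M phosphate buffer pH 6.8 was preincubated with compound at 37 °C for 30 min. 2.5 mM p-nitrophenyl α-D-glucopyranoside solution was then added and the mixture incubated 5 min at 37 °C. The reaction was stopped with 0.1 M Na₂CO₃ and A405 read before and after reaction. Percent inhibition was taken against a buffer-only control, with acarbose as positive control, giving IC50 in mM ± SD.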

[3] = tested on: Penicillium decumbens; test: Inhibition of Penicillium decumbens alpha-rhamnosidase at 10 mM
[4] = tested on: Escherichia coli; test: Antimicrobial activity against Escherichia coli by almar blue assay; type: functional
Summary of the method: (§1)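 Microplate Alamar Blue broth assay: bacteria at 2 × 10⁵ cfu/mL in MHB with 8% Alamar Blue; serial 2-fold compound dilutions in DMSO added (2 µL to 78 µL culture); ceftazidime reference; incubated at 32 °C until growth controls turned pink; fluorescence ex 530/em 590 nm; % inhibition, triplicate averaged; MIC50 and MIC90 interpolated from concentration–inhibition curves.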

[5] = tested on: Staphylococcus aureus; test: Antimicrobial activity against Staphylococcus aureus by almar blue assay; type: functional
Summary of the method: as §1

[6] = tested on: Pseudomonas aeruginosa; test: Antimicrobial activity against Pseudomonas aeruginosa by almar blue assay; type: functional
Summary of the method: as §1

[7] = tested on: Proteus vulgaris; test: Antimicrobial activity against Proteus vulgaris by almar blue assay; type: functional
Summary of the method: as §1

Row | SMILES | Activity [1] | IC50 [2] [mM] | Activity [3] | MIC50 [4] [µM] | MIC90 [4] [µM] | MIC50 [5] [µM] | MIC90 [5] [µM] | MIC50 [6] [µM] | MIC90 [6] [µM] | MIC50 [7] [µM] | MIC90 [7] [µM]
1 | Cc1cccc(O)c1C(=O)O[C@H]1[C@H](O)[C@@H](O)[C@@H](C)C[C@@H]1O (relative stereo) [AMPELOMIN G] | inactive | 1.74 | inactive | – | – | – | – | – | – | – | –
2 | C[C@H]1C[C@H](O)[C@@H]2O[C@@H]2[C@H]1O (relative stereo) [AMPELOMIN B] | inactive | > 10 | inactive | – | – | – | – | – | – | – | –
3 | CC(C)(O/N=C(\C(=O)N[C@@H]1C(=O)N2C(C(=O)[O-])=C(C[n+]3ccccc3)CS[C@H]12)c1csc(N)n1)C(=O)O [CEFTAZIDIME] | – | – | – | 0.37 (≈ 0.202 µg/mL) | 0.46 (≈ 0.251 µg/mL) | 3.11 (≈ 1.7 µg/mL) | 14.7 (≈ 8.01 µg/mL) | 0.73 (≈ 0.399 µg/mL) | 3.94 (≈ 2.15 µg/mL) | 0.18 (≈ 0.0984 µg/mL) | 0.21 (≈ 0.115 µg/mL)
4 | C[C@H]1O[C@H](O[C@H]2[C@H](O)[C@@H](O)[C@@H](O[C@H]3[C@H](O)[C@@H](O)C(O)O[C@@H]3CO)O[C@@H]2CO)[C@H](O)[C@@H](O)[C@@H]1N[C@H]1C=C(CO)[C@@H](O)[C@H](O)[C@H]1O (stereo partly drawn) [ACARBOSE] | – | 0.03 | – | – | – | – | – | – | – | – | –
5 | C[C@H]1C[C@@H](O)C=CC1=O [AMPELOMIN A] | inactive | 3.59 | inactive | 89.9 (≈ 11.3 µg/mL) | 265 (≈ 33.4 µg/mL) | 54.9 (≈ 6.93 µg/mL) | 234 (≈ 29.5 µg/mL) | 63.5 (≈ 8.01 µg/mL) | 1020 (≈ 128 µg/mL) | 51.6 (≈ 6.51 µg/mL) | 202 (≈ 25.5 µg/mL)

Second part, led by results:

Row | Activity [1] | IC50 [2] [mM] | Activity [3] | SMILES | MIC50 [4] [µM] | MIC90 [4] [µM] | MIC50 [5] [µM] | MIC90 [5] [µM] | MIC50 [6] [µM] | MIC90 [6] [µM] | MIC50 [7] [µM] | MIC90 [7] [µM]
6 | inactive | > 10 | inactive | C[C@H]1C[C@H](O)[C@H](O)C[C@H]1O (relative stereo) [AMPELOMIN D] | – | – | – | – | – | – | – | –
7 | inactive | 5.93 | inactive | C[C@H]1C[C@H](O)[C@H](O)C[C@@H]1O (relative stereo) [AMPELOMIN E] | – | – | – | – | – | – | – | –
8 | inactive | > 10 | inactive | C[C@H]1C[C@@H](O)[C@@H](O)C[C@@H]1O (relative stereo) [AMPELOMIN F] | – | – | – | – | – | – | – | –
9 | inactive | 6.12 | inactive | C[C@H]1C[C@H](O)[C@@H](O)C[C@H]1O (relative stereo) [AMPELOMIN C] | – | – | – | – | – | – | – | –

Reference: ChEMBL document CHEMBL1152323, “Polyoxygenated methyl cyclohexanoids from a terrestrial ampelomyces fungus” (J Nat Prod, 2009)
